Measured values taken from paper PMC3312795 (European Journal of Medicinal Chemistry, 2012).

Experiments:
[1] = tested on: SA11 rotavirus; assay: Rotavirus; type: cell-based, rotavirus SA11 (primate G3); details: SA11, MOI of 2, 12 hr post infection
Outline: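 Confluent MA104 monolayers inoculated 1 hr, PBS-washed, then held in MEM with test compound (below 50 μM; below 20 μM for some) or 0.1% DMSO plus trypsin 1 μg/ml. At 12 hr, IFA: methanol fix (RT, 30 min), anti-VP6 mAb, FITC anti-mouse IgG. Western: lysates sonicated, 10% gel, anti-VP6 with β-actin loading control, chemiluminescent detection.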

[2] = tested on: Huh-7 cells; assay: Lipid droplet development in Huh-7 cells; type: cell-based, human; details: various concentrations
Outline: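 Spontaneous lipid droplet formation in confluent Huh-7 cells given various concentrations of test compound or 0.1% DMSO mock for 72 hr. Medium then replaced with NBD-cholesterol (1 μg/ml) medium for a further 12 hr. Cells fixed in 4% formaldehyde for 10 min, PBS-washed, and fluorescence viewed by microscopy. Untreated 1-day-old and 4-day-old cells served as references.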

[3] = tested on: SA11 rotavirus; assay: Pre-treatment of SA11 rotavirus with compound; type: cell-based, rotavirus SA11 (primate G3); details: pre-treatment with compound at 100 M (so in the source), 37 °C for 2 hrs
[4] = tested on: SA11 rotavirus; assay: Rotavirus; type: cell-based, rotavirus SA11 (primate G3); details: MA104, in Primates, 24 h, read-out: ED50, rotavirus (SA11) replication, MA104 cells, TCID50 titers at 24 hr post infection, average of at least 3 independent tests

Structure (SMILES)	anti-rotaviral effects by Western blot analysis and IFA [1]	suppression of increase in lipid droplets [2]	effect of pre-treatment of SA11 rotavirus on viral titer (virucidal effect) [3]	EC50 [4]
CCC/C=C/C/C=C/C=C/C=N/N1CCCS1(=O)=O [1ba, 2-[(2E,4E,7E)-Undeca-2,4,7-trienylideneamino]-1,1-dioxo-1-isothiazolidine]	confirmed	dose-dependent	–	–
CCC/C=C/C/C=C/C=C/CNc1ccc(C(=O)O)cc1 [1e, 4-((2E,4E,7E)-Undeca-2,4,7-trienylamino)benzoic acid]	confirmed	dose-dependent	did not affect the viral titer	–
C=C(C)[C@@H]1CC[C@]2(C(=O)O)CC[C@]3(C)[C@H](CC[C@@H]4[C@@]5(C)CC[C@H](O)C(C)(C)[C@@H]5CC[C@]43C)[C@@H]12 [Betulinic acid, betulinic acid]	–	–	–	11.3 to 28.5 µM
C=C1C(=O)O[C@H](CCCCCCCC)[C@H]1C(=O)O [C75]	–	–	–	11.3 to 28.5 µM
CCCCCCCCCCCCCCCCNc1ccc(C(=O)O)cc1 [PHB, hexadecylamino-p-amino benzoic acid]	–	–	–	11.3 to 28.5 µM
CCC/C=C/C/C=C/C=C/C=N/NN=O [Triacsin C]	confirmed	dose-dependent	did not affect the viral titer	–
